Source: ChEMBL document CHEMBL1127633, “Cyclic beta-casomorphin analogues with mixed mu agonist/delta antagonist properties: synthesis, pharmacological characterization, and conformational aspects” (J Med Chem, 1994)
Residues, ends and D or L forms follow the SMILES beside them.

Assays:
Cavia porcellus = organism: Cavia porcellus; test: In vitro inhibition of electrically evoked contractions of the guinea pig ileum (GPI); format: functional
Summary of the method: (§1)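 Electrically evoked contractions of isolated tissue preparations. Each preparation had its own log dose-response curve with [Leu5]enkephalin as standard. Test IC50 values were normalized to that standard. Mean of three to six determinations ± SEM. Partial agonists are reported as % maximal inhibition of contraction at high concentrations.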

Mus musculus = organism: Mus musculus; test: In vitro inhibition of electrically evoked contractions of the mouse vas deferens (MVD); format: functional; summary of the method: as §1
Mu-type opioid receptor = Mu-type opioid receptor (Rattus norvegicus, UniProt P33535); test: Binding affinity for mu opioid receptors by displacement of [3H]-DAMGO from rat brain membrane binding site
Mu-type opioid receptor, sequence (P33535 whole entry): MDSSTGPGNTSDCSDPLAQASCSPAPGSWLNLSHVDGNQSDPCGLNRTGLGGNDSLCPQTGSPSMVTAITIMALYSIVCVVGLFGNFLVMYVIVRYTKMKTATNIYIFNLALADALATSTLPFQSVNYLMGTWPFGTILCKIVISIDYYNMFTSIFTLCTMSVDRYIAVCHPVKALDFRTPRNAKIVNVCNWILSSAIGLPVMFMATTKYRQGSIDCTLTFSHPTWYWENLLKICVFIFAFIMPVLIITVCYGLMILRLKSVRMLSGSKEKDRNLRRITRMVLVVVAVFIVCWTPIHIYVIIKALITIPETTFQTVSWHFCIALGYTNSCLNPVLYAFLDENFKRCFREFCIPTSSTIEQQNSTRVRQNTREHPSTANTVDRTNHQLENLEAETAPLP

[1] = biological target: Delta-type opioid receptor (Rattus norvegicus, UniProt P33533); test: Binding affinity for delta opioid receptors was determined by displacement of [3H]DSLET from rat brain membrane binding site
Delta-type opioid receptor, sequence (P33533 whole entry): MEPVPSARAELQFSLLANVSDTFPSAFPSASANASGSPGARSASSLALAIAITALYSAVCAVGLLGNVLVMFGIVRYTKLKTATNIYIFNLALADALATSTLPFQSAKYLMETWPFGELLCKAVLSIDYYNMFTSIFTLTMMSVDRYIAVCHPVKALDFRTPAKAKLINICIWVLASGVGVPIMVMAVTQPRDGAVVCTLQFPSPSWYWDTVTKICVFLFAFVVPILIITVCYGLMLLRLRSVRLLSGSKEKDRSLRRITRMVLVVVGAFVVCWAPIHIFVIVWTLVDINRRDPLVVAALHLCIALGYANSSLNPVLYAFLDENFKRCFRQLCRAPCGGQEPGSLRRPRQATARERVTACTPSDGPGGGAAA
Summary of the method: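 Rat brain membranes incubated 2 h at 0 °C with 0.78 nM [3H]DSLET. IC50 read from dose-displacement curves. […] Mean of three to six determinations ± SEM.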

Row | Compound | IC50 (Cavia porcellus) | IC50 (Mus musculus) | Ki (Mu-type opioid receptor) | Ki [1]
1 | N[C@@H](Cc1ccc(O)cc1)C(=O)N[C@@H]1CCCNC(=O)CNC(=O)[C@H]2CCCN2C(=O)[C@H](Cc2c[nH]c3ccccc23)NC1=O | 27.5 nM | 16.1 nM | 2.09 nM | 10.3 nM
2 | N[C@@H](Cc1ccc(O)cc1)C(=O)N[C@@H]1CCCNC(=O)CNC(=O)[C@H]2CCCN2C(=O)[C@H](Cc2ccccc2)NC1=O | 2.14 nM | 4.98 nM | 0.881 nM | 13.2 nM
3 | N[C@@H](Cc1ccc(O)cc1)C(=O)N[C@@H]1CCCNC(=O)CNC(=O)[C@H]2CCCN2C(=O)[C@H](Cc2ccc3ccccc3c2)NC1=O | 384 nM | – | – | –
4 | N[C@@H](Cc1ccc(O)cc1)C(=O)N[C@@H]1CCNC(=O)CNC(=O)[C@H]2CCCN2C(=O)[C@H](Cc2ccc3ccccc3c2)NC1=O | 353 nM | 1000 nM | 6.41 nM | 70.8 nM
5 | N[C@@H](Cc1ccc(O)cc1)C(=O)N[C@@H]1CCCNC(=O)CNC(=O)[C@H]2CCCN2C(=O)[C@H](Cc2cccc3ccccc23)NC1=O | 14.9 nM | 29.9 nM | 3.42 nM | 23.6 nM
6 | N[C@@H](Cc1ccc(O)cc1)C(=O)N[C@@H]1CCCNC(=O)[C@H]2CCCN2C(=O)[C@H](Cc2ccc3ccccc3c2)NC1=O | 11.8 nM | 32.2 nM | 2.74 nM | 28.3 nM
7 | NC(=O)[C@H](Cc1ccccc1)NC(=O)[C@H](Cc1ccccc1)NC(=O)[C@@H]1Cc2ccccc2CN1C(=O)[C@@H](N)Cc1ccc(O)cc1 (HELM PEPTIDE1{Y.[Tic].F.F.[am]}$$$$V2.0) | 1700 nM | – | – | –
8 | N[C@@H](Cc1ccc(O)cc1)C(=O)NC1CCCNC(=O)CNC(=O)[C@@H]2CCCN2C(=O)[C@H](Cc2ccccc2)NC1=O (single isomer, unassigned) | 13.4 nM | 69.9 nM | 3.99 nM | 1280 nM
9 | N[C@@H](Cc1ccc(O)cc1)C(=O)NC1CCCNC(=O)CNC(=O)[C@@H]2CCCN2C(=O)[C@H](Cc2ccc3ccccc3c2)NC1=O (single isomer, unassigned) | 1220 nM | 10000 nM | 81.3 nM | 2140 nM
